Results published in ChEMBL document CHEMBL5523688, “Selective targeting of human TET1 by cyclic peptide inhibitors: Insights from biochemical profiling” (Bioorg Med Chem, 2024).

What was measured:
[1] = target: Methylcytosine dioxygenase TET3 (Homo sapiens, UniProt O43151); assay: Inhibition of recombinant human TET3 catalytic domain (E824 to I1795 residues) expressed in baculovirus infected Sf9 cells using 5-methylcytosine as substrate preincubated for 10 mins followed by substrate and DNA-cofactor addition measured after 10 mins by Alphascreen assay; details: read-out: pIC50 (converted)
Methylcytosine dioxygenase TET3, sequence (O43151 whole entry, the tested form may be a part): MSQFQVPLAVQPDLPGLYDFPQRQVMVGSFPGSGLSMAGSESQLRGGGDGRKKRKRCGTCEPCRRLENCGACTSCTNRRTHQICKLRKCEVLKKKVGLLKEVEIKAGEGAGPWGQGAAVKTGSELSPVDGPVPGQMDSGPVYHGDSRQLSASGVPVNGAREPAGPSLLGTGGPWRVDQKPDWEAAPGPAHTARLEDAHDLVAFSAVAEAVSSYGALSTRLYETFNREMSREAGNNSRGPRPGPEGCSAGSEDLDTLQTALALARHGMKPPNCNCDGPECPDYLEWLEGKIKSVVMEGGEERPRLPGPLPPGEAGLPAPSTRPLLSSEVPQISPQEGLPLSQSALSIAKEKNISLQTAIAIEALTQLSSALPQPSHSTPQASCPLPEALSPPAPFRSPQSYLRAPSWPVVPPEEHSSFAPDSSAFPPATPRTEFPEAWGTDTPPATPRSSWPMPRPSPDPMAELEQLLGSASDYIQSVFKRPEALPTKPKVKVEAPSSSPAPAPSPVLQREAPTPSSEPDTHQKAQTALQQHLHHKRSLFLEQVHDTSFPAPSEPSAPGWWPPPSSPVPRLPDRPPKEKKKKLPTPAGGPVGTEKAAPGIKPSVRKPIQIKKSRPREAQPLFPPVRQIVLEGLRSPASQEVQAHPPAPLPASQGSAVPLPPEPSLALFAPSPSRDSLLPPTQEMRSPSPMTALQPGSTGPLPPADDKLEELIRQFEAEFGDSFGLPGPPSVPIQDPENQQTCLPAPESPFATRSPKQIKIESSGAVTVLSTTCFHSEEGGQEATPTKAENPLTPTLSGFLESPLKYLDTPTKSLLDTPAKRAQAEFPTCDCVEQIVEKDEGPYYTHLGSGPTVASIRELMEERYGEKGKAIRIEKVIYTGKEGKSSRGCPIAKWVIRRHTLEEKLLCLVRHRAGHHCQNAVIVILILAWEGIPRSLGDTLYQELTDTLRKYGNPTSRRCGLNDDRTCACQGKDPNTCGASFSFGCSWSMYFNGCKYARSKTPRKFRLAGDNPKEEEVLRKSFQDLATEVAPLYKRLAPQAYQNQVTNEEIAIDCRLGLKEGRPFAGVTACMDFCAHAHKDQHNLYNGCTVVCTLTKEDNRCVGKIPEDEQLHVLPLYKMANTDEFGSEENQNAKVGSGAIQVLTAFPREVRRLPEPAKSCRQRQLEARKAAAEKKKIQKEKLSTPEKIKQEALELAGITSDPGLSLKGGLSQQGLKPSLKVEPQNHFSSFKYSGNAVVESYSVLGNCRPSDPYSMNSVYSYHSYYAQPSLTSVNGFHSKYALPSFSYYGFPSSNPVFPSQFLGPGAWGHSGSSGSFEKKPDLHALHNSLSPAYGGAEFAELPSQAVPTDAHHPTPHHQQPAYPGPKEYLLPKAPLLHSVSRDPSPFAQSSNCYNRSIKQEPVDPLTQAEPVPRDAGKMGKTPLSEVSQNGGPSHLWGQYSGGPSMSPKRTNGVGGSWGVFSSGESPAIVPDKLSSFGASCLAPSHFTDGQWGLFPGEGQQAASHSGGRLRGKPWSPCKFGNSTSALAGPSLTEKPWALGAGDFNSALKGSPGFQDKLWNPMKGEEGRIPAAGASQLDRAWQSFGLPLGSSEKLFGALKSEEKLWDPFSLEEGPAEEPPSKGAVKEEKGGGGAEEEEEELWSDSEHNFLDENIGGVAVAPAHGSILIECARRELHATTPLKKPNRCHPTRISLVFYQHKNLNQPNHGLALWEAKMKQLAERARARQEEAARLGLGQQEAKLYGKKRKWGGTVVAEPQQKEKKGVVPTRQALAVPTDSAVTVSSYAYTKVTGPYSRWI

[2] = target: T1, Methylcytosine dioxygenase TET2 (Homo sapiens, UniProt Q6N021); assay: (§1) Inhibition of N-terminal His-tagged recombinant human TET2 catalytic domain LCIdel mutant (D1129 to G1936 residues with Y1481 to N1843 replaced by 3 x GGGGS linker) expressed in Escherichia coli BL21 (DE3) using 5-methylcytosine as substrate preincubated for 10 mins followed by substrate and DNA-cofactor addition measured after 10 mins by Alphascreen assay
[3] = target: Methylcytosine dioxygenase TET1 (Homo sapiens, UniProt Q8NFU7); assay: Inhibition of N-terminal 3xFlag-tagged recombinant human TET1 catalytic domain (E1418 to V2136 residues) expressed in baculovirus infected Sf9 cells using 5-methylcytosine as substrate preincubated for 10 mins followed by substrate and DNA-cofactor addition measured after 30 mins by Alphascreen assay; details: read-out: pIC50 (converted)
Method in brief: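 TET1 catalytic domain (E1418–V2136, Sf9 baculovirus) at 2 nM was preincubated 10 min with inhibitor (1% DMSO) in HEPES 50 mM pH 7.3, 150 mM NaCl, 0.1% BSA, 0.01% Tween-20. Reaction was started with ascorbate 200 µM, Fe(II) 20 µM, 2OG 20 µM and 5mC ssDNA 10 nM, run 30 min, then EDTA-quenched. Anti-5hmC antibody with AlphaScreen beads, 45–60 min, luminescence read. Three independent replicates.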

[4] = test system: Methylcytosine dioxygenase TET2 (Homo sapiens), Q6N021 [UNDEFINED MUTATION]; details: time 20.0 min
[5] = target: Methylcytosine dioxygenase TET1 (Mus musculus, UniProt Q3URK3); assay: Inhibition of recombinant mouse TET1 catalytic domain (E1367 to V2039 residues) expressed in baculovirus expression system using 5-methylcytosine as substrate preincubated for 10 mins followed by substrate and DNA-cofactor addition measured after 9 mins by Alphascreen assay
Methylcytosine dioxygenase TET1 (Mus musculus, UniProt Q3URK3), sequence (Q3URK3 whole entry, the tested form may be a part): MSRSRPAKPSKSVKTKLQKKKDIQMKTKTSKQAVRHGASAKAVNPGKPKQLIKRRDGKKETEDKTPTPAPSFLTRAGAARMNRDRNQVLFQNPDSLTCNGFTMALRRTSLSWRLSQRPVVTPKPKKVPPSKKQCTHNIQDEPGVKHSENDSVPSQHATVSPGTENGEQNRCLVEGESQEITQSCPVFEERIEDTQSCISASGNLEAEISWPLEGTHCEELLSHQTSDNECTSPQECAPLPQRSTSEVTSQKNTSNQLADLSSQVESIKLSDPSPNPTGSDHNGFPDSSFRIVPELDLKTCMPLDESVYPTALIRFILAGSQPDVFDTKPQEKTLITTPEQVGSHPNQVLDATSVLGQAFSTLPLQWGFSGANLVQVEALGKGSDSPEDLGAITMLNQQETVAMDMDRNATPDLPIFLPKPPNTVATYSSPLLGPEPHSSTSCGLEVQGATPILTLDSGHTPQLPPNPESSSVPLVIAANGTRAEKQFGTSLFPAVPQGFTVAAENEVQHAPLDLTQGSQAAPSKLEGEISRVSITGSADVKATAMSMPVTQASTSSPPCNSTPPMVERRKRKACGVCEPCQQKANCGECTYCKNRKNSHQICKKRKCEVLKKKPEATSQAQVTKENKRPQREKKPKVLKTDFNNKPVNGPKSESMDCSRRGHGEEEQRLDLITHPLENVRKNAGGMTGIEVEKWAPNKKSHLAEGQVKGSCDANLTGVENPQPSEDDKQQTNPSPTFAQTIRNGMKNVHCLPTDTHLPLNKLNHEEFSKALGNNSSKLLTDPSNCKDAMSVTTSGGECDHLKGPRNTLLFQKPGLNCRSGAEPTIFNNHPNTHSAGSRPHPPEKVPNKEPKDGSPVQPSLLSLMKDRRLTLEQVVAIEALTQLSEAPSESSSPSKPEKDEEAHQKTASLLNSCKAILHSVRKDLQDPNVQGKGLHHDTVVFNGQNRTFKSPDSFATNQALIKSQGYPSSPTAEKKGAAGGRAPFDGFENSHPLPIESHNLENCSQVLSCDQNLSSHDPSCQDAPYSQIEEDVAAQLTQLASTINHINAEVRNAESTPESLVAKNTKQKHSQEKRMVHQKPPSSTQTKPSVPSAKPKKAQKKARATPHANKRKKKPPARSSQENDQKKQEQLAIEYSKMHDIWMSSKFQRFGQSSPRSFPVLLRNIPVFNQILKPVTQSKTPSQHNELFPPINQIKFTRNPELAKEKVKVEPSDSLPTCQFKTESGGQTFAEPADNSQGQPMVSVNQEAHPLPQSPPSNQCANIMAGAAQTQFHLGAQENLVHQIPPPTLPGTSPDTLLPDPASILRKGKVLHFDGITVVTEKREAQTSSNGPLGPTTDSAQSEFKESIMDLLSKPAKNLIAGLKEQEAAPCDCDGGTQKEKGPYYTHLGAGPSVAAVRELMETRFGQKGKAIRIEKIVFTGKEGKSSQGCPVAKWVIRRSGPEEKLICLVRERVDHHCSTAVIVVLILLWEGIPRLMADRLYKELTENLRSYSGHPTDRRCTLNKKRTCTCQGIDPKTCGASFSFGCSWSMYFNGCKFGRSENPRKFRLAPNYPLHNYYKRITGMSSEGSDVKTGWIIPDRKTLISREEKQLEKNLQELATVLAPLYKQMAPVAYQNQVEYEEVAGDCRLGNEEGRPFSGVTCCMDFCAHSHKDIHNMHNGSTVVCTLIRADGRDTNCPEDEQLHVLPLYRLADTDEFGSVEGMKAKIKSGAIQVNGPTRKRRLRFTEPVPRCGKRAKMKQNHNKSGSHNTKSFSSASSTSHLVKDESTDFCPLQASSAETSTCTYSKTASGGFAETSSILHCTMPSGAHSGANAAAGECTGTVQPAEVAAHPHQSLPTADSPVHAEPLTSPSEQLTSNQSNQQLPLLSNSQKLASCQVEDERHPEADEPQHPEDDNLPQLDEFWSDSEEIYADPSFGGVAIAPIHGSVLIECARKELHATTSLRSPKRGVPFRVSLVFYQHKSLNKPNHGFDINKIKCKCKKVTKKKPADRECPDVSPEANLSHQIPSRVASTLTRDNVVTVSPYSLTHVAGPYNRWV
Method in brief: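 Murine Tet1 catalytic domain (E1367–V2039, High Five baculovirus) at 2 nM was preincubated 10 min with inhibitor (1% DMSO) in HEPES 50 mM pH 7.3, NaCl 150 mM, BSA 0.1%, Tween-20 0.01%. Ascorbate 200 µM, Fe(II) 20 µM, 2OG 20 µM and 5mC ssDNA 10 nM were added; reaction ran 9 min, then EDTA-quenched. AlphaScreen anti-5hmC detection by luminescence.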

[6] = target: T1, Methylcytosine dioxygenase TET2; assay: as §1, with “after 12” for “after 10”, “by SPE-MS analysis” for “by Alphascreen assay”

Compound | IC50 [1] | pIC50 [2] | IC50 [3] | deltapIC50 [4] | IC50 [5] | pIC50 [6]
CC[C@H](C)[C@H](NC(=O)[C@H](CC(C)C)NC(=O)[C@@H](Cc1ccc(O)cc1)NC(C)=O)C(=O)N[C@@H](Cc1ccc(O)cc1)C(=O)N[C@@H](C)C(=O)N[C@@H](Cc1ccc(O)cc1)C(=O)N[C@@H](Cc1ccc(O)cc1)C(=O)N[C@H](C(=O)N[C@@H](Cc1c[nH]c2ccccc12)C(=O)N[C@@H](Cc1c[nH]c2ccccc12)C(=O)N[C@@H](CCC(=O)O)C(=O)N[C@@H](Cc1cnc[nH]1)C(=O)N[C@@H](CO)C(=O)N[C@@H](CS)C(N)=O)[C@@H](C)O | 30900 nM | < 4 | 70800 nM |  |  | 
C[C@@H]1NC(=O)[C@H](Cc2ccccc2)NC(=O)[C@H](Cc2ccc(O)cc2)NC(=O)[C@H](Cc2ccc(O)cc2)NC(=O)[C@H](CCCNC(=N)N)NC(=O)[C@@H](Cc2ccc(O)cc2)NC(=O)CSC[C@@H](C(N)=O)NC(=O)[C@H](C)NC(=O)[C@H](Cc2c[nH]c3ccccc23)NC(=O)[C@H](Cc2c[nH]c3ccccc23)NC(=O)[C@H]([C@@H](C)O)NC(=O)[C@H](Cc2ccc(O)cc2)NC1=O | 2750 nM | 5.52 | 468 nM | -0.5 | 3630 nM | ~ 5
CC[C@H](C)[C@@H]1NC(=O)[C@H](CCC(N)=O)NC(=O)[C@H](Cc2c[nH]cn2)NC(=O)[C@H](Cc2ccc(O)cc2)NC(=O)[C@H]([C@@H](C)O)NC(=O)[C@H](CCCCN)NC(=O)[C@H](C(C)C)NC(=O)[C@H](CCCNC(=N)N)NC(=O)[C@H](Cc2ccc(O)cc2)NC(=O)[C@@H](Cc2ccc(O)cc2)NC(=O)CSC[C@@H](C(N)=O)NC(=O)[C@H](CO)NC(=O)[C@H](C(C)C)NC(=O)[C@H](Cc2ccc(O)cc2)NC(=O)[C@H](C(C)C)NC(=O)[C@H](Cc2ccc(O)cc2)NC(=O)[C@H]([C@@H](C)O)NC1=O | 501 nM | 5.89 | 776 nM | -0.34 | 1350 nM | 5.55
CC[C@H](C)[C@@H]1NC(=O)[C@H](CCC(N)=O)NC(=O)[C@H](Cc2ccc(O)cc2)NC(=O)[C@H](Cc2ccc(O)cc2)NC(=O)[C@H]([C@@H](C)O)NC(=O)[C@H](CCCCN)NC(=O)[C@H](C(C)C)NC(=O)[C@H](CCCNC(=N)N)NC(=O)[C@H](Cc2ccc(O)cc2)NC(=O)[C@@H](Cc2ccc(O)cc2)NC(=O)CSC[C@@H](C(N)=O)NC(=O)[C@H](CO)NC(=O)[C@H](CC(C)C)NC(=O)[C@H](Cc2ccc(O)cc2)NC(=O)[C@H](C(C)C)NC(=O)[C@H](Cc2ccc(O)cc2)NC(=O)[C@H]([C@@H](C)O)NC1=O | 2690 nM | 5.52 | 794 nM | -0.01 | 4070 nM | 5.51
CC[C@H](C)[C@@H]1NC(=O)[C@H](Cc2c[nH]c3ccccc23)NC(=O)[C@H](Cc2c[nH]c3ccccc23)NC(=O)[C@H]([C@@H](C)O)NC(=O)[C@H](Cc2ccc(O)cc2)NC(=O)[C@H](CC(N)=O)NC(=O)[C@H](Cc2ccc(O)cc2)NC(=O)[C@H](Cc2ccc(O)cc2)NC(=O)[C@H](CC(C)C)NC(=O)[C@H](CCCCN)NC(=O)[C@@H](Cc2c[nH]c3ccccc23)NC(=O)CSC[C@@H](C(N)=O)NC1=O | 692 nM | 6.03 | 603 nM | -0.63 | 1050 nM | 5.4
CC[C@H](C)[C@@H]1NC(=O)[C@H](CCC(N)=O)NC(=O)[C@H](Cc2ccc(O)cc2)NC(=O)[C@H](Cc2ccc(O)cc2)NC(=O)[C@H]([C@@H](C)O)NC(=O)[C@H](CCCCN)NC(=O)[C@H](C(C)C)NC(=O)[C@H](CCCNC(=N)N)NC(=O)[C@H](Cc2ccc(O)cc2)NC(=O)[C@@H](Cc2ccc(O)cc2)NC(=O)CSC[C@@H](C(N)=O)NC(=O)[C@H](CO)NC(=O)[C@H](C(C)C)NC(=O)[C@H](Cc2ccc(O)cc2)NC(=O)[C@H](C(C)C)NC(=O)[C@H](Cc2ccc(O)cc2)NC(=O)[C@H]([C@@H](C)O)NC1=O | 6030 nM | 5.11 | 1350 nM | 0.39 | 8710 nM | 5.5
CC[C@H](C)[C@@H]1NC(=O)[C@H]([C@@H](C)CC)NC(=O)[C@@H](Cc2c[nH]c3ccccc23)NC(=O)CSC[C@@H](C(N)=O)NC(=O)[C@H](CCCNC(=N)N)NC(=O)[C@H](Cc2c[nH]c3ccccc23)NC(=O)[C@H](Cc2c[nH]c3ccccc23)NC(=O)[C@H]([C@@H](C)O)NC(=O)[C@H](Cc2ccc(O)cc2)NC(=O)[C@H](CC(N)=O)NC(=O)[C@H](Cc2c[nH]cn2)NC(=O)[C@H](Cc2ccc(O)cc2)NC1=O | 631 nM | 6.08 | 363 nM | -0.54 | 933 nM | 5.54
CC(C)[C@@H]1NC(=O)[C@@H]2CCCN2C(=O)[C@H](C)NC(=O)[C@@H](Cc2ccc(O)cc2)NC(=O)CSC[C@@H](C(N)=O)NC(=O)[C@H](Cc2c[nH]c3ccccc23)NC(=O)[C@H](Cc2c[nH]c3ccccc23)NC(=O)[C@H]([C@@H](C)O)NC(=O)[C@H](Cc2ccc(O)cc2)NC(=O)[C@H](CC(N)=O)NC(=O)[C@H](Cc2c[nH]c3ccccc23)NC(=O)[C@H](Cc2ccc(O)cc2)NC1=O | 46800 nM | 4.17 | 1860 nM | 1.49 | 55000 nM | 5.66
CC[C@H](C)[C@@H]1NC(=O)[C@H](CO)NC(=O)[C@H](CCCNC(=N)N)NC(=O)[C@H](CC(C)C)NC(=O)[C@H](Cc2c[nH]cn2)NC(=O)[C@H](CC(C)C)NC(=O)[C@@H]2CCCN2C(=O)[C@H]([C@@H](C)CC)NC(=O)[C@@H](Cc2c[nH]c3ccccc23)NC(=O)CSC[C@@H](C(N)=O)NC(=O)[C@H](CO)NC(=O)[C@H](CCCNC(=N)N)NC(=O)CNC(=O)[C@H](CC(N)=O)NC(=O)[C@H](Cc2ccc(O)cc2)NC(=O)[C@H](C)NC(=O)[C@H](CC(C)C)NC1=O | 18200 nM | 4.65 | 692 nM | 0.2 | 27500 nM | 4.85
CC[C@H](C)[C@@H]1NC(=O)[C@H](Cc2ccc(O)cc2)NC(=O)[C@H](Cc2ccc(O)cc2)NC(=O)[C@H](C(C)C)NC(=O)[C@@H](Cc2ccc(O)cc2)NC(=O)CSC[C@@H](C(N)=O)NC(=O)[C@H]([C@@H](C)O)NC(=O)[C@H](CCC(=O)O)NC(=O)[C@H](Cc2ccccc2)NC(=O)[C@H](C(C)C)NC(=O)[C@H](C)NC(=O)[C@H](CCCNC(=N)N)NC(=O)[C@H](CS)NC(=O)[C@H](Cc2c[nH]c3ccccc23)NC(=O)[C@H](Cc2c[nH]c3ccccc23)NC(=O)[C@@H]2CCCN2C1=O | 31600 nM | < 4 | 44700 nM | > 1.44 | 38900 nM | 5.44
CC(C)C[C@@H]1NC(=O)[C@H](Cc2ccc(O)cc2)NC(=O)[C@H](Cc2c[nH]c3ccccc23)NC(=O)[C@@H](Cc2ccc(O)cc2)NC(=O)CSC[C@@H](C(N)=O)NC(=O)[C@H](Cc2ccccc2)NC(=O)[C@H](Cc2c[nH]c3ccccc23)NC(=O)[C@@H]2CCCN2C(=O)[C@H](C(C)C)NC(=O)[C@H](CCCNC(=N)N)NC(=O)[C@H](Cc2ccc(O)cc2)NC(=O)[C@H](CO)NC(=O)[C@@H]2CCCN2C1=O | 2400 nM | 5.49 | 174 nM | -0.3 | 3470 nM | 5.19
CC[C@H](C)[C@@H]1NC(=O)[C@H](CCCNC(=N)N)NC(=O)[C@@H](Cc2ccc(O)cc2)NC(=O)CSC[C@@H](C(N)=O)NC(=O)[C@H](Cc2ccc(O)cc2)NC(=O)[C@H](C(C)C)NC(=O)[C@H](CC(N)=O)NC(=O)[C@H](Cc2c[nH]c3ccccc23)NC(=O)[C@H](Cc2c[nH]c3ccccc23)NC(=O)[C@H]([C@@H](C)O)NC(=O)[C@H](Cc2ccc(O)cc2)NC(=O)[C@H](Cc2ccccc2)NC(=O)[C@H](CC(C)C)NC(=O)[C@H](Cc2ccc(O)cc2)NC1=O | 2400 nM | 5.59 | 1150 nM | 0.02 | 3390 nM | 5.61
C[C@@H]1NC(=O)[C@H](Cc2c[nH]c3ccccc23)NC(=O)[C@H](Cc2ccc(O)cc2)NC(=O)[C@H](Cc2ccc(O)cc2)NC(=O)[C@H](CCCCN)NC(=O)[C@H](CC(=O)O)NC(=O)[C@H]([C@@H](C)O)NC(=O)[C@@H](Cc2c[nH]c3ccccc23)NC(=O)CSC[C@@H](C(N)=O)NC(=O)[C@H](CO)NC(=O)[C@H](Cc2c[nH]c3ccccc23)NC(=O)[C@H](Cc2c[nH]c3ccccc23)NC(=O)[C@H]([C@@H](C)O)NC(=O)[C@H](Cc2ccc(O)cc2)NC1=O | 3550 nM | 5.41 | 794 nM | -0.79 | 4370 nM | 4.62
